Legend:
Cannabinoid receptor 2 [1] = molecular target: T1, Cannabinoid receptor 2 (Homo sapiens, UniProt P34972); assay: Displacement of [3H]CP-55940 from human recombinant CB2 receptor expressed in HEK293 cells after 90 mins; assay type: cell-based
Outline: (§1)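 Competitive binding: [³H]CP-55,940 displaced from membranes of HEK 293 cells stably transfected with human or rat CB₂, or CHO cells stably transfected with human or rat CB₁. Reported as pKi. Determinations >2 (duplicate of duplicate).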

Cannabinoid receptor 2 [2] = molecular target: T2, Cannabinoid receptor 2 (Rattus norvegicus, UniProt Q9QZN9); assay: Displacement of [3H]CP-55940 from rat recombinant CB2 receptor expressed in HEK293 cells after 90 mins; assay type: cell-based; outline: as §1
T2 sequence (Q9QZN9 whole entry): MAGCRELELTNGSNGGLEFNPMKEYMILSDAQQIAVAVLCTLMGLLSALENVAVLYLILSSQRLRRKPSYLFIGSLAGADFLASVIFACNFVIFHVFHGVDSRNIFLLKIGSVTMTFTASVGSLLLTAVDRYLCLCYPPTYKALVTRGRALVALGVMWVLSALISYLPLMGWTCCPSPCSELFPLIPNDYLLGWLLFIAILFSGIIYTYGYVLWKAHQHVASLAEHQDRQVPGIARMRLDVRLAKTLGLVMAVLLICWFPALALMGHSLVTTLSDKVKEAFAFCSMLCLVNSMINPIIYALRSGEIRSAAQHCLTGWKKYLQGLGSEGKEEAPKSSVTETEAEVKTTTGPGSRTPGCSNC

Cannabinoid receptor 1 [3] = molecular target: Cannabinoid receptor 1 (Homo sapiens, UniProt P21554); assay: Displacement of [3H]CP-55940 from human recombinant CB1 receptor expressed in CHO cells after 90 mins; assay type: cell-based; outline: as §1
Cannabinoid receptor 1 [4] = molecular target: Cannabinoid receptor 1 (Rattus norvegicus, UniProt P20272); assay: Displacement of [3H]CP-55940 from rat recombinant CB1 receptor expressed in CHO cells after 90 mins; assay type: cell-based; outline: as §1
Cannabinoid receptor 2 [5] = molecular target: T1, Cannabinoid receptor 2; assay: Agonist activity at human recombinant CB2 receptor expressed in HEK293 cells co-expressing chimeric Gaq/o protein by FLIPR assay; assay type: functional, cell-based
Outline: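 FLIPR functional assay in HEK 293 cells stably co-expressing chimeric Gαq/o protein and the CB receptor. Net peak evoked response was compared with the peak response to CP-55,940.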

Cannabinoid receptor 2 [6] = molecular target: T1, Cannabinoid receptor 2; assay: Agonist activity at human recombinant CB2 receptor expressed in HEK293 cells assessed as inhibition of forskolin-induced cAMP production after 20 mins by ELISA; assay type: functional, cell-based
Outline: (§2)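 cAMP assay in HEK 293 cells stably expressing the relevant CB receptor, with a fixed concentration of forskolin. cAMP was quantified by ELISA. Activation is given as percent of the CP-55,940 control response.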

Cannabinoid receptor 2 [7] = molecular target: T2, Cannabinoid receptor 2; assay: Agonist activity at rat recombinant CB2 receptor expressed in HEK293 cells assessed as inhibition of forskolin-induced cAMP production after 20 mins by ELISA; assay type: functional, cell-based; outline: as §2
[8] = Plasma protein binding in human; assay type: ADME, cell-free; details: read-out: PPB (converted)
[9] = Plasma protein binding in rat; assay type: ADME, cell-free; details: read-out: PPB (converted)

T1 sequence (P34972 whole entry): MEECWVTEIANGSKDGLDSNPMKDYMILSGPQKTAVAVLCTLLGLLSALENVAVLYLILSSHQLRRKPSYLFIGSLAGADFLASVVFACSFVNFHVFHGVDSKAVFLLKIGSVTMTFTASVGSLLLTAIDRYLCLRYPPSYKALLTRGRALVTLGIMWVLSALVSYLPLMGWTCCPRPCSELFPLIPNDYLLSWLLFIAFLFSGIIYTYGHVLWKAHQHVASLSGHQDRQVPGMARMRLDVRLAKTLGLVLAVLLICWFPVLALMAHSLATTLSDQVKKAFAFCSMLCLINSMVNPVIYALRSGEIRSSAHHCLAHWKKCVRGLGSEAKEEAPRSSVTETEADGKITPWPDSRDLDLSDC
Cannabinoid receptor 1 (Homo sapiens, UniProt P21554), sequence (P21554 whole entry): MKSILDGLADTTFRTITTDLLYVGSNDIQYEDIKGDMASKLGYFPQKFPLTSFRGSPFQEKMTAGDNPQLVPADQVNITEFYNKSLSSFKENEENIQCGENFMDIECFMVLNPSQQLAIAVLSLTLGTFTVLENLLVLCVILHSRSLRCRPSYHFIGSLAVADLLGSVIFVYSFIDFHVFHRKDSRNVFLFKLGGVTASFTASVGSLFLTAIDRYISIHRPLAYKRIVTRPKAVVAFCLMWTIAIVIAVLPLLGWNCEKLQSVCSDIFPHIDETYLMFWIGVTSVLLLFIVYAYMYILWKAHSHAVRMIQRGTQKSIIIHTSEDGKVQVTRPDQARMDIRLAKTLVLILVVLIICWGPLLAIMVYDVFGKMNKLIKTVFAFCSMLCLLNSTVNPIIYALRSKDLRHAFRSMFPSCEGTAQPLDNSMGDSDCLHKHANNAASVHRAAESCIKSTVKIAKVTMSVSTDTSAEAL
Cannabinoid receptor 1 (Rattus norvegicus, UniProt P20272), sequence (P20272 whole entry): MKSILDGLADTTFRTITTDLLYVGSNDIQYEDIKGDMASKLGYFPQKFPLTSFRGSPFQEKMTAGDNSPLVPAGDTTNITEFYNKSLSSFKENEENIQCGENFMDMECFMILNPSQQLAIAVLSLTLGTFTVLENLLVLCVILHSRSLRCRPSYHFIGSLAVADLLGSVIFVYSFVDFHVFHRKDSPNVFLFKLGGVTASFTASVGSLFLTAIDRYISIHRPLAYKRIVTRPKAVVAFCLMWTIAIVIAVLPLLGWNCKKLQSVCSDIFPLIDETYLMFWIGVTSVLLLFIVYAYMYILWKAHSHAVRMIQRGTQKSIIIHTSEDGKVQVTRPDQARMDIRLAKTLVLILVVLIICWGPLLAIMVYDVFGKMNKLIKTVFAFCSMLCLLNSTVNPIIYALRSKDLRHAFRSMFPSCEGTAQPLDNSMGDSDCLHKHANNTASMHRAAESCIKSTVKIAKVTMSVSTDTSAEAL

SMILES	Ki (Cannabinoid receptor 2 [1])	Ki (Cannabinoid receptor 2 [2])	Ki (Cannabinoid receptor 1 [3])	Ki (Cannabinoid receptor 1 [4])	IC50 (Cannabinoid receptor 2 [5])	IC50 (Cannabinoid receptor 2 [6])	IC50 (Cannabinoid receptor 2 [7])	fraction unbound [8]	fraction unbound [9]
CCCNC(=O)c1c(NC(=O)C23CC4CC(CC(C4)C2)C3)sc2c1CCOC2	33.9 nM	20 nM	> 10 µM	525 nM	42.7 nM	11.2 nM	> 10 µM	< 0.01	< 0.01
CCCNC(=O)c1c(NC(=O)C23CC4CC(CC(C4)O2)C3)sc2c1CCOC2	257 nM	490 nM	> 10 µM	–	–	–	–	–	–

Reference: ChEMBL document CHEMBL2010740, “Synthesis and evaluation of 2-amido-3-carboxamide thiophene CB₂ receptor agonists for pain management” (Bioorg Med Chem Lett, 2012)
